Experimental data from PubChem BioAssay AID488830 (Molecular Libraries Program, Specialized Chemistry Center, …, 2010).
The source made the active and inactive calls.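 The calls were made as follows: active = IC50 at or below 10 µM; inactive = the rest.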

system: HeLa UbG76V-GFP reporter turnover, GFP imaging; test: blockers of UbG76V-GFP proteasomal turnover – imaging, human cell line, second optimization round, SAR follow-up (AID 488830)
How it was run: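 Test system: UbG76V-GFP reporter HeLa cells; buffer or medium: chase medium with 2.5% FBS plus cycloheximide (50 µg/mL); probe or stimulus: 4 µM MG132 reporter-loading pre-treatment; schedule: 1 h MG132 pre-treatment, then compound chase imaged 70–170 min; measured by: per-cell GFP imaging, ~500 cells; read-out: IC50 from % remaining degradation rate constant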

Which IC50 does the source give for Clc1ccc(CNc2nc(Nc3cccc(Cl)c3)nc3ccccc23)cc1 here?
Its IC50 is 7.6 µM.

c1ccc(CNc2nc(N3CCCc4ccccc43)nc3ccccc23)cc1 was tested. Which IC50 did it give?
Its IC50 is 10 µM (inactive).

How did the IC50 turn out when Cc1c(F)cccc1Nc1nc(NCc2ccccc2)c2ccccc2n1 was run?
The IC50 was 3.7 µM.

COc1c(Cl)cccc1Nc1nc(NCc2ccccc2)c2ccccc2n1 was tested. Which IC50 did it give?
The IC50 was 6.3 µM.

With O=C1C(C=NCC2CCCO2)=C(O)c2ccccc21 (stereo unspecified) as the compound, how does the IC50 read?
Its IC50 is > 25 µM (inactive).

Which IC50 does the source give for Fc1ccccc1-c1nc(NCc2ccccc2)c2ccccc2n1 here?
Its IC50 is 8 µM.

How did the IC50 turn out when Clc1cccc(Nc2nc(NCc3ccccc3Cl)c3ccccc3n2)c1 was run?
Its IC50 is 18 µM (inactive).

With CC(C)Sc1oc(-c2ccco2)nc1S(=O)(=O)c1ccc(F)cc1 as the compound, how does the IC50 read?
Its IC50 is 28 µM (inactive).

How did the IC50 turn out when Cc1ccc(CNc2nc(Cl)nc3ccccc23)cc1 was run?
The IC50 was > 25 µM (inactive).

For Fc1cccc2c(NCc3ccccc3)nc(NCc3ccccc3)nc12, which IC50 is on record?
Its IC50 is 18 µM (inactive).

Which IC50 does the source give for Cc1ccccc1CNc1nc(Cl)nc2ccccc12 here?
Its IC50 is > 25 µM (inactive).

For COc1ccc(Cl)cc1Nc1nc(NCc2ccccc2)c2ccccc2n1, which IC50 is on record?
The IC50 was 16 µM (inactive).

O=S(=O)(NC1CCCCC1)c1ccc(Br)cc1 was tested. Which IC50 did it give?
Its IC50 is > 30 µM (inactive).

Which IC50 does the source give for Cc1ccc2c(NCc3ccccc3)nc(NCc3ccccc3)nc2c1 here?
The IC50 was 6.1 µM.

For COc1ccc(Nc2nc(Nc3cccc(Cl)c3)nc3ccccc23)cc1, which IC50 is on record?
Its IC50 is 13 µM (inactive).

How did the IC50 turn out when O=C(NCc1ccco1)c1cc(S(=O)(=O)N2CCOCC2)ccc1Cl was run?
The IC50 was > 25 µM (inactive).

Clc1nc(NCc2ccccc2Br)c2ccccc2n1 was tested. Which IC50 did it give?
Its IC50 is 13 µM (inactive).

Clc1cccc(Nc2nc(Nc3ccccc3)c3ccccc3n2)c1 was tested. Which IC50 did it give?
Its IC50 is 12 µM (inactive).

With Fc1ccc(CNc2nc(Nc3cccc(Cl)c3)nc3ccccc23)cc1 as the compound, how does the IC50 read?
The IC50 was 5.7 µM.

Which IC50 does the source give for c1ccc(CNc2nc(N3CCOc4ccccc43)nc3ccccc23)cc1 here?
The IC50 was 7 µM.

How did the IC50 turn out when Clc1ccc2c(NCc3ccccc3)nc(NCc3ccccc3)nc2c1 was run?
Its IC50 is 6.3 µM.

Which IC50 does the source give for Fc1ccccc1CNc1nc(Cl)nc2ccccc12 here?
The IC50 was 15 µM (inactive).

Cc1ccc(Nc2nc(Nc3ccc(C)cc3)c3ccccc3n2)cc1 was tested. Which IC50 did it give?
The IC50 was 21 µM (inactive).

c1ccc(CNc2nc(N3CCc4ccccc43)nc3ccccc23)cc1 was tested. Which IC50 did it give?
The IC50 was 11 µM (inactive).

With Fc1cccc(CNc2nc(Nc3cccc(Cl)c3)nc3ccccc23)c1 as the compound, how does the IC50 read?
Its IC50 is 6.3 µM.

COc1ccc2nc(NCc3ccccc3)nc(NCc3ccccc3)c2c1 was tested. Which IC50 did it give?
The IC50 was 8.6 µM.

Clc1ccc2nc(NCc3ccccc3)nc(NCc3ccccc3)c2c1 was tested. Which IC50 did it give?
Its IC50 is 6.6 µM.

Which IC50 does the source give for Cc1ccc(Nc2nc(Nc3cccc(Cl)c3)nc3ccccc23)cc1 here?
Its IC50 is > 30 µM (inactive).

Which IC50 does the source give for Fc1cccc2nc(NCc3ccccc3)nc(NCc3ccccc3)c12 here?
Its IC50 is 13 µM (inactive).

With Clc1cccc(CNc2nc(Cl)nc3ccccc23)c1 as the compound, how does the IC50 read?
Its IC50 is 18 µM (inactive).

For CC1(C)N(O)CC(c2cccs2)=[N+]1[O-], which IC50 is on record?
The IC50 was > 25 µM (inactive).

With Cc1ccc(F)cc1Nc1nc(NCc2ccccc2)c2ccccc2n1 as the compound, how does the IC50 read?
Its IC50 is 5 µM.

Which IC50 does the source give for CCOC(=O)NC(NC(=O)OCC)C(=O)c1ccc(F)cc1 here?
The IC50 was > 25 µM (inactive).

CC(=O)Nc1ccc(NC(=O)c2ccccc2F)cc1 was tested. Which IC50 did it give?
Its IC50 is > 25 µM (inactive).

N#Cc1ccc2c(NCc3ccccc3)nc(NCc3ccccc3)nc2c1 was tested. Which IC50 did it give?
Its IC50 is 21 µM (inactive).

How did the IC50 turn out when Brc1cccc2c(NCc3ccccc3)nc(NCc3ccccc3)nc12 was run?
Its IC50 is > 30 µM (inactive).

Which IC50 does the source give for COc1cccc2c(NCc3ccccc3)nc(NCc3ccccc3)nc12 here?
Its IC50 is 10 µM (inactive).

With CN1CCN(S(=O)(=O)c2ccc(NC(=O)c3cccc(S(=O)(=O)N4CCCC4)c3)cc2)CC1 as the compound, how does the IC50 read?
Its IC50 is > 25 µM (inactive).

With Clc1cccc(Nc2nc(NCc3cccc(Br)c3)c3ccccc3n2)c1 as the compound, how does the IC50 read?
The IC50 was 9.9 µM.

How did the IC50 turn out when Fc1ccc2nc(NCc3ccccc3)nc(NCc3ccccc3)c2c1 was run?
Its IC50 is 8.2 µM.

How did the IC50 turn out when CC(C)n1c2ccccc2c2nnc(SCC(=O)OCN3C(=O)c4ccccc4C3=O)nc21 was run?
The IC50 was 20 µM (inactive).

For COc1ccc(F)cc1Nc1nc(NCc2ccccc2)c2ccccc2n1, which IC50 is on record?
Its IC50 is 9.3 µM.

Which IC50 does the source give for Fc1cccc(CNc2nc(Cl)nc3ccccc23)c1 here?
The IC50 was 20 µM (inactive).

Clc1cccc(Nc2nc(NCc3ccccc3Br)c3ccccc3n2)c1 was tested. Which IC50 did it give?
The IC50 was 12 µM (inactive).

How did the IC50 turn out when Clc1nc(NCc2cccc(Br)c2)c2ccccc2n1 was run?
Its IC50 is 19 µM (inactive).

With Cc1ccc(Cl)cc1Nc1nc(NCc2ccccc2)c2ccccc2n1 as the compound, how does the IC50 read?
The IC50 was 7 µM.

Which IC50 does the source give for COc1ccccc1CNc1nc(Nc2cccc(Cl)c2)nc2ccccc12 here?
Its IC50 is 11 µM (inactive).

For COc1cccc(CNc2nc(Cl)nc3ccccc23)c1, which IC50 is on record?
Its IC50 is 13 µM (inactive).

For Clc1cccc2nc(NCc3ccccc3)nc(NCc3ccccc3)c12, which IC50 is on record?
The IC50 was 16 µM (inactive).

How did the IC50 turn out when O=[N+]([O-])c1cccc(Nc2nc(NCc3ccccc3)c3ccccc3n2)c1 was run?
The IC50 was 19 µM (inactive).

How did the IC50 turn out when COc1ccccc1CNc1nc(Cl)nc2ccccc12 was run?
Its IC50 is 19 µM (inactive).

How did the IC50 turn out when CC(C)(C)NC(=O)Nc1ccc2nccnc2c1 was run?
The IC50 was > 25 µM (inactive).

With Fc1ccc(CNc2nc(Cl)nc3ccccc23)cc1 as the compound, how does the IC50 read?
Its IC50 is 21 µM (inactive).

COc1cccc(CNc2nc(Nc3cccc(Cl)c3)nc3ccccc23)c1 was tested. Which IC50 did it give?
Its IC50 is 9.9 µM.

How did the IC50 turn out when Clc1nc(NCc2ccccc2Cl)c2ccccc2n1 was run?
Its IC50 is 11 µM (inactive).

Clc1cccc(Nc2nc(NCc3ccc(Br)cc3)c3ccccc3n2)c1 was tested. Which IC50 did it give?
Its IC50 is 10 µM (inactive).

COc1ccc(CNc2nc(Nc3cccc(Cl)c3)nc3ccccc23)cc1 was tested. Which IC50 did it give?
The IC50 was 11 µM (inactive).

Cc1cccc(CNc2nc(Cl)nc3ccccc23)c1 was tested. Which IC50 did it give?
The IC50 was 22 µM (inactive).

For FC(F)(F)c1ccc2c(NCc3ccccc3)nc(NCc3ccccc3)nc2c1, which IC50 is on record?
The IC50 was 19 µM (inactive).

Which IC50 does the source give for COc1ccc(CNc2nc(Cl)nc3ccccc23)cc1 here?
Its IC50 is 18 µM (inactive).

How did the IC50 turn out when Cc1ccc(Nc2nc(NCc3ccccc3)c3ccccc3n2)cc1F was run?
Its IC50 is 5.2 µM.

With COc1cc2nc(NCc3ccccc3)nc(NCc3ccccc3)c2cc1OC as the compound, how does the IC50 read?
The IC50 was 8.8 µM.

How did the IC50 turn out when Fc1ccc2c(NCc3ccccc3)nc(NCc3ccccc3)nc2c1 was run?
The IC50 was 6.1 µM.

For Cc1ccc(CNc2nc(Nc3cccc(Cl)c3)nc3ccccc23)cc1, which IC50 is on record?
Its IC50 is 12 µM (inactive).

With Cc1c(Cl)cccc1Nc1nc(NCc2ccccc2)c2ccccc2n1 as the compound, how does the IC50 read?
Its IC50 is 5.5 µM.

COc1ccc(Nc2nc(Nc3ccc(OC)cc3)c3ccccc3n2)cc1 was tested. Which IC50 did it give?
The IC50 was 23 µM (inactive).

For Cc1cccc(CNc2nc(Nc3cccc(Cl)c3)nc3ccccc23)c1, which IC50 is on record?
Its IC50 is 9.7 µM.

Which IC50 does the source give for O=C(C1CCCN(S(=O)(=O)c2cnc[nH]2)C1)N(CCc1ccccc1)Cc1ccccc1 (stereo unspecified) here?
Its IC50 is 12 µM (inactive).

With FC(F)(F)c1cccc(Nc2nc(NCc3ccccc3)c3ccccc3n2)c1 as the compound, how does the IC50 read?
Its IC50 is 21 µM (inactive).

Which IC50 does the source give for c1ccc(CNc2nc(N3CCNc4ccccc43)nc3ccccc23)cc1 here?
The IC50 was 6.3 µM.

For Clc1ccc(Nc2nc(Nc3cccc(Cl)c3)nc3ccccc23)cc1, which IC50 is on record?
The IC50 was 21 µM (inactive).

c1ccc(Nc2nc(Nc3ccccc3)c3ccccc3n2)cc1 was tested. Which IC50 did it give?
The IC50 was 7.2 µM.

How did the IC50 turn out when Clc1ccc(CNc2nc(Cl)nc3ccccc23)cc1 was run?
Its IC50 is 14 µM (inactive).

How did the IC50 turn out when Clc1cccc(CNc2nc(Nc3cccc(Cl)c3)nc3ccccc23)c1 was run?
The IC50 was 15 µM (inactive).

With Clc1nc(NCc2ccc(Br)cc2)c2ccccc2n1 as the compound, how does the IC50 read?
Its IC50 is 15 µM (inactive).

Cc1cc(F)cc(Nc2nc(NCc3ccccc3)c3ccccc3n2)c1 was tested. Which IC50 did it give?
The IC50 was 5.4 µM.

Fc1ccccc1CNc1nc(Nc2cccc(Cl)c2)nc2ccccc12 was tested. Which IC50 did it give?
Its IC50 is 7.8 µM.

How did the IC50 turn out when Cc1ccc(C2=[N+]([O-])C3(CCCCC/C3=N\O)N(O)C2(C)C)o1 (stereo unspecified) was run?
The IC50 was > 25 µM (inactive).

With COc1ccc(Nc2nc(NCc3ccccc3)c3ccccc3n2)cc1F as the compound, how does the IC50 read?
The IC50 was 4.7 µM.

Brc1ccc2c(NCc3ccccc3)nc(NCc3ccccc3)nc2c1 was tested. Which IC50 did it give?
Its IC50 is 10 µM (inactive).

How did the IC50 turn out when COc1c(F)cccc1Nc1nc(NCc2ccccc2)c2ccccc2n1 was run?
The IC50 was 12 µM (inactive).
